{"source": "ChEMBL document CHEMBL4732196", "about": "“Structural optimization towards promising β-methyl-4-acrylamido quinoline derivatives as PI3K/mTOR dual inhibitors for anti-cancer therapy: The in vitro and in vivo biological evaluation” (Eur J Med Chem, 2021)", "key": {"[1]": {"biological_target": "T1, Phosphatidylinositol 4,5-bisphosphate 3-kinase catalytic subunit beta isoform (Homo sapiens, UniProt P42338)", "experiment": "Inhibition of human partial length PIK3CB (P118 to S1070 residues) expressed in mammalian expression system assessed as residual activity at 10 uM by kinome scan method relative to control", "summary_of_the_method": "(§1)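 KINOMEscan competitive binding screen at 10 μM test compound against a 52-kinase panel. Output is % Ctrl = (test signal − positive control signal)/(negative control signal − positive control signal) × 100. DMSO is the negative control (100%) and the positive control is set to 0%.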"}, "[2]": {"biological_target": "Phosphatidylinositol 3-kinase C2 domain-containing subunit gamma (Homo sapiens) (UniProt O75747)", "experiment": "Inhibition of human partial length PIK3C2G (M1 to I1446 residues) expressed in mammalian expression system assessed as residual activity at 10 uM by kinome scan method relative to control", "summary_of_the_method": "(§2)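 KINOMEscan binding assay, test compound at 10 μM against a 52-kinase panel. % Ctrl = (compound signal − positive control signal)/(negative control signal − positive control signal) × 100, with DMSO as negative control (100%) and a positive control (0%).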"}, "[3]": {"biological_target": "Mitogen-activated protein kinase 6 (Homo sapiens) (UniProt Q16659)", "sequence (Q16659 whole entry, the tested form may be a part)": "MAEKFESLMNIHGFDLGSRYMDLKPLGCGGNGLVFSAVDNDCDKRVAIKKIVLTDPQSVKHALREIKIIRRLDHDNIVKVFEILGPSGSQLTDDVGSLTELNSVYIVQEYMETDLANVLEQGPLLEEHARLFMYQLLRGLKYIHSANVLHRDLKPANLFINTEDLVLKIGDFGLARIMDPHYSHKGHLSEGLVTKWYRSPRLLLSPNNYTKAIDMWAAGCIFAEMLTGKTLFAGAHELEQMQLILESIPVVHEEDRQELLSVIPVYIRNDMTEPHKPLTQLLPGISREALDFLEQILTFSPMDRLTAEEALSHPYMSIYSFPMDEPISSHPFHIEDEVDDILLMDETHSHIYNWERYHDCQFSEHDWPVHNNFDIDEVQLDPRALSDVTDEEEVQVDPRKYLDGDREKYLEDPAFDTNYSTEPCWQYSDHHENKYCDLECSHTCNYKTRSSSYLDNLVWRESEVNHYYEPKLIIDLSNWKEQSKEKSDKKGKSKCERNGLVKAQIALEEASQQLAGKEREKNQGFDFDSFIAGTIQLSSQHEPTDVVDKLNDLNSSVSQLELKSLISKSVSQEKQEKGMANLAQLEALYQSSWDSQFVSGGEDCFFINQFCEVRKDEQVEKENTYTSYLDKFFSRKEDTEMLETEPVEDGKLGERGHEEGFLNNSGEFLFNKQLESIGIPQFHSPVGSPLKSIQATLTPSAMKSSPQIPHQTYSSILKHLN", "experiment": "Inhibition of human partial length ERK3 (M1 to P413 residues) expressed in bacterial expression system assessed as residual activity at 10 uM by kinome scan method relative to control", "summary_of_the_method": "as §2"}, "U-87 MG": {"system": "U-87 MG", "experiment": "Growth inhibition of human U87MG cells after 72 hrs by sulforhodamine B assay", "format": "functional, U-87MG ATCC"}, "[4]": {"biological_target": "Phosphatidylinositol 4-kinase beta (Homo sapiens) (UniProt Q9UBF8)", "experiment": "Inhibition of human partial length PIK4CB (M1 to M828 residues) expressed in mammalian expression system assessed as residual activity at 10 uM by kinome scan method relative to control", "summary_of_the_method": "as §1"}, "[5]": {"biological_target": "Phosphatidylinositol 4-phosphate 5-kinase type-1 gamma (Homo sapiens) (UniProt O60331)", "experiment": "Inhibition of human full length PIP5K1C (M1 to H562 residues) expressed in bacterial expression system assessed as residual activity at 10 uM by kinome scan method relative to control", "summary_of_the_method": "as §2"}, "[6]": {"biological_target": "Mitogen-activated protein kinase kinase kinase 15 (Homo sapiens) (UniProt Q6ZN16)", "experiment": "Inhibition of human partial length MAP3K15 (T625 to L932 residues) expressed in bacterial expression system assessed as residual activity at 10 uM by kinome scan method relative to control", "summary_of_the_method": "as §2"}, "[7]": {"biological_target": "Cyclin-dependent kinase 8 (Homo sapiens) (UniProt P49336)", "experiment": "Inhibition of human partial length CDK8 (M1 to T360 residues) expressed in bacterial system assessed as residual activity at 10 uM by kinome scan method relative to control", "summary_of_the_method": "as §2"}, "[8]": {"biological_target": "Cyclin-dependent kinase 18 (Homo sapiens) (UniProt Q07002)", "sequence (Q07002 whole entry, the tested form may be a part)": "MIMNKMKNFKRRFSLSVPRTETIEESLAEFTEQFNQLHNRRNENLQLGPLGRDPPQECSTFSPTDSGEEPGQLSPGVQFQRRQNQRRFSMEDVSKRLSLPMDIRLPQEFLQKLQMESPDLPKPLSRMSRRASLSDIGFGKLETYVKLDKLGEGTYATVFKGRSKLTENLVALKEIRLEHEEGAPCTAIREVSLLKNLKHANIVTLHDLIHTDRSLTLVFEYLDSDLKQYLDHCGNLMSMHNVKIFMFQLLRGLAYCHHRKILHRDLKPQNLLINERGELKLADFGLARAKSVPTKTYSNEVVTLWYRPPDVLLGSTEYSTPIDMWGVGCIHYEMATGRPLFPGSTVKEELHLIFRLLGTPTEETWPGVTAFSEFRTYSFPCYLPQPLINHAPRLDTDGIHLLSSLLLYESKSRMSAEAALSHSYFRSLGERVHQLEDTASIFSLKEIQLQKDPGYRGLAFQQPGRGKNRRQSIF", "experiment": "Inhibition of human full length PCTK3 (M3 to F474 residues) expressed in bacterial expression system assessed as residual activity at 10 uM by kinome scan method relative to control", "summary_of_the_method": "as §2"}, "[9]": {"biological_target": "Phosphatidylinositol 4,5-bisphosphate 3-kinase catalytic subunit delta isoform (Homo sapiens, UniProt O00329)", "sequence (O00329 whole entry, canonical isoform)": "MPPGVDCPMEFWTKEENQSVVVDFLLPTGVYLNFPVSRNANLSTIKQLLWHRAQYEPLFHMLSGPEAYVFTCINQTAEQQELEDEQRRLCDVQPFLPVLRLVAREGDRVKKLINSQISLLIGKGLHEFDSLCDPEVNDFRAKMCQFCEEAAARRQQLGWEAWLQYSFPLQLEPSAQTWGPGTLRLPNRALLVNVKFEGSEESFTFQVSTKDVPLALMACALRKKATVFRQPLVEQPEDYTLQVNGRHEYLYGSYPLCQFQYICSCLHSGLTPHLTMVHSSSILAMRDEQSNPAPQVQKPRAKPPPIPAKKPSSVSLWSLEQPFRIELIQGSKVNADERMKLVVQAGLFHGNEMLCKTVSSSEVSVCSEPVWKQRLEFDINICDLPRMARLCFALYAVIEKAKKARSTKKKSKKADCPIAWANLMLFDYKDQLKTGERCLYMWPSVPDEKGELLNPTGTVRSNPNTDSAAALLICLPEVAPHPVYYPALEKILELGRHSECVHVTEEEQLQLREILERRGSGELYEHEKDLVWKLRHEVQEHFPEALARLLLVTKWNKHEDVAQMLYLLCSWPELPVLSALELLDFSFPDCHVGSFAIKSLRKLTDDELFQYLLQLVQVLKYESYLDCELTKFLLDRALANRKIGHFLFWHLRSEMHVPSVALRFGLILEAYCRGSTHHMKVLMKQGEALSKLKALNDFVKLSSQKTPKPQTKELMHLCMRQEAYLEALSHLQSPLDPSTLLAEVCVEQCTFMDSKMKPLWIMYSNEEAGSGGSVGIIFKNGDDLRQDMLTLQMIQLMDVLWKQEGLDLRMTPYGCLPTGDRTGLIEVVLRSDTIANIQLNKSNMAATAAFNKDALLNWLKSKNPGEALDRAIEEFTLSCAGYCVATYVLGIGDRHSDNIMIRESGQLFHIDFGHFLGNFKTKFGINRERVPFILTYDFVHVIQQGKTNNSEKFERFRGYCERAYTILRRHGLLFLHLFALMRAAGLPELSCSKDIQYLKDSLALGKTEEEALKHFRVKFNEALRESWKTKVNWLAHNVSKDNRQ", "experiment": "Inhibition of PI3Kdelta (unknown origin) using PIP2 as substrate measured after 1 hr by ADP-glo assay"}, "[10]": {"biological_target": "T1, Phosphatidylinositol 4,5-bisphosphate 3-kinase catalytic subunit beta isoform", "experiment": "Inhibition of PI3Kbeta (unknown origin) using PIP2 as substrate measured after 1 hr by ADP-glo assay"}, "[11]": {"biological_target": "BMP-2-inducible protein kinase (Homo sapiens) (UniProt Q9NSY1)", "experiment": "Inhibition of human partial length BIKE (S34 to N329 residues) expressed in bacterial system assessed as residual activity at 10 uM by kinome scan method relative to control", "summary_of_the_method": "as §2"}, "[12]": {"biological_target": "1-phosphatidylinositol 3-phosphate 5-kinase (Homo sapiens) (UniProt Q9Y2I7)", "experiment": "Inhibition of human partial length PIKFYVE (F1512 to C2098 residues) expressed in mammalian expression system assessed as residual activity at 10 uM by kinome scan method relative to control", "summary_of_the_method": "as §1"}, "[13]": {"biological_target": "T2, Serine/threonine-protein kinase mTOR (Homo sapiens, UniProt P42345)", "experiment": "Inhibition of human partial length mTOR (L1382 to W2549 residues) expressed in mammalian expression system assessed as residual activity at 10 uM by kinome scan method relative to control", "summary_of_the_method": "as §1"}, "PC-3": {"system": "PC-3", "experiment": "Growth inhibition of human PC3 cells after 72 hrs by sulforhodamine B assay", "format": "functional"}, "[14]": {"biological_target": "Dual specificity mitogen-activated protein kinase kinase 7 (Homo sapiens) (UniProt O14733)", "experiment": "Inhibition of human full length MKK7 (M1 to R419 residues) expressed in mammalian expression system assessed as residual activity at 10 uM by kinome scan method relative to control", "summary_of_the_method": "as §2"}, "[15]": {"biological_target": "Phosphatidylinositol 3-kinase catalytic subunit type 3 (Homo sapiens) (UniProt Q8NEB9)", "experiment": "Inhibition of human partial length VPS34 (S282 to H879 residues) expressed in mammalian expression system assessed as residual activity at 10 uM by kinome scan method relative to control", "summary_of_the_method": "as §1"}, "[16]": {"biological_target": "Activin receptor type-2A (Homo sapiens) (UniProt P27037)", "sequence (P27037 whole entry, the tested form may be a part)": "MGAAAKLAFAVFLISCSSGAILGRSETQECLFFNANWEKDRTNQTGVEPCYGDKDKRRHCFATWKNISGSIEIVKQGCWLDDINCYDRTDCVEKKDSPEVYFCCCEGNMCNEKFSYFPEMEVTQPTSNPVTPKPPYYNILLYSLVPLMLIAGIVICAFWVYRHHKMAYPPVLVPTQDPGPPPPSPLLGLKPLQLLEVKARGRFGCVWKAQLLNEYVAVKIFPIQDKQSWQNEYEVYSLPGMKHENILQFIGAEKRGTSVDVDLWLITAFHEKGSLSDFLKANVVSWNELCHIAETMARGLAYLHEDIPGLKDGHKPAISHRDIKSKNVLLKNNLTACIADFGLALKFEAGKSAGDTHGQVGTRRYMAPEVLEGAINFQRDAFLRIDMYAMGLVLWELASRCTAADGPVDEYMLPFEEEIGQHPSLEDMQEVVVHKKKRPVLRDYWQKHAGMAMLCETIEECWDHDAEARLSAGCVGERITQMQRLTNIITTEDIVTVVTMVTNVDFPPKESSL", "experiment": "Inhibition of human partial length ACVR2A (V171 to T499 residues) expressed in bacterial system assessed as residual activity at 10 uM by kinome scan method relative to control", "summary_of_the_method": "as §2"}, "[17]": {"biological_target": "Phosphatidylinositol 5-phosphate 4-kinase type-2 beta (Homo sapiens) (UniProt P78356)", "experiment": "Inhibition of human full length PIP5K2B (M1 to T416 residues) expressed in bacterial expression system assessed as residual activity at 10 uM by kinome scan method relative to control", "summary_of_the_method": "as §2"}, "[18]": {"experiment": "AUC(0 to t) in Sprague-Dawley rat at 5 mg/kg, po", "format": "ADME, organism-based", "set-up": "dose 5 mg/kg", "details": "in vivo", "summary_of_the_method": "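Male Sprague-Dawley rats (n = 3) given a single oral gavage of 5 mg/kg as a homogeneous opaque suspension in 0.5% methylcellulose; plasma concentration-time curves used to derive mean PK parameters.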"}, "[19]": {"biological_target": "Cyclin-dependent kinase-like 5 (Homo sapiens) (UniProt O76039)", "experiment": "Inhibition of human partial length CDKL5 (M1 to S337 residues) expressed in mammalian expression system assessed as residual activity at 10 uM by kinome scan method relative to control", "summary_of_the_method": "as §2"}, "[20]": {"biological_target": "Casein kinase I isoform alpha-like (Homo sapiens) (UniProt Q8N752)", "sequence (Q8N752 whole entry, the tested form may be a part, canonical isoform)": "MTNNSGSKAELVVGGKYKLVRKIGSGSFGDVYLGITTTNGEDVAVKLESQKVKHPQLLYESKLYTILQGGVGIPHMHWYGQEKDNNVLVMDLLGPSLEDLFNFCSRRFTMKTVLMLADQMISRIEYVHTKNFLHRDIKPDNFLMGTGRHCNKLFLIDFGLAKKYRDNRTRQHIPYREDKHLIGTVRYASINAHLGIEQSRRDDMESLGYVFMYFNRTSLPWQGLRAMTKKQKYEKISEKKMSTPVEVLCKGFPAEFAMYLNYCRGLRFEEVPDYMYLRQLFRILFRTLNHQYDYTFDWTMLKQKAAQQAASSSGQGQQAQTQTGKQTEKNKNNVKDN", "experiment": "Inhibition of human partial length CSNK1A1L (M1 to N337 residues) expressed in bacterial expression system assessed as residual activity at 10 uM by kinome scan method relative to control", "summary_of_the_method": "as §2"}, "[21]": {"biological_target": "Mitotic checkpoint serine/threonine-protein kinase BUB1 (Homo sapiens) (UniProt O43683)", "sequence (O43683 whole entry, looked up, the tested form may be a part)": "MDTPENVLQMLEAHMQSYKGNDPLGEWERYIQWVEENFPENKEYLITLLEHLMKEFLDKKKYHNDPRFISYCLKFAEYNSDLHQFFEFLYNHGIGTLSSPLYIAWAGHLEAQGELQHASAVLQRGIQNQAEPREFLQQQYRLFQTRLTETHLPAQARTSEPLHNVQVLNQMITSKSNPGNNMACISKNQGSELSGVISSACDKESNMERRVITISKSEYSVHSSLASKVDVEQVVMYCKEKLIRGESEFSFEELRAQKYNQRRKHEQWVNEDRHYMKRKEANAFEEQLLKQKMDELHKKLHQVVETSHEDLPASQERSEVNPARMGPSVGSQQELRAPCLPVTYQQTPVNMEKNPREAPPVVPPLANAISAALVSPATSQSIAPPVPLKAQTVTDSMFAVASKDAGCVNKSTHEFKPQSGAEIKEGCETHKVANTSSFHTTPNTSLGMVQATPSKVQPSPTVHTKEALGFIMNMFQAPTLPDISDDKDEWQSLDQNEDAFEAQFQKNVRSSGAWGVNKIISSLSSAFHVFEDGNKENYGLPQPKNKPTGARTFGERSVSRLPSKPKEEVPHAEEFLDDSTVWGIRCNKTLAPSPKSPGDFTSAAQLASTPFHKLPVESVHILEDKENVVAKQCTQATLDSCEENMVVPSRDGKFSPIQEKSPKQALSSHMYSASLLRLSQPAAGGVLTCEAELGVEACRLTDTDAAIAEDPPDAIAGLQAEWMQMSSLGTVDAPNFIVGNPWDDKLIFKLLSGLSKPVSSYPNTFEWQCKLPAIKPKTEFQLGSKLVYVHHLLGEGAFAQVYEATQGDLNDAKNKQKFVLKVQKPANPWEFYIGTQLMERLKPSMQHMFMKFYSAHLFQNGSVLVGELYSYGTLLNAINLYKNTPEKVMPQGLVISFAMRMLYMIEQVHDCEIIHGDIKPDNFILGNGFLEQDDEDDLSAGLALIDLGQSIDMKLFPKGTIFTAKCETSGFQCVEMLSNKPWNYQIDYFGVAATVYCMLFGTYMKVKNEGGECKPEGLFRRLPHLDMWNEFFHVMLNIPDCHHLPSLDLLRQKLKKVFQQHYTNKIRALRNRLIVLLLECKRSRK", "experiment": "Inhibition of human partial length BUB1 (Q724 to K1085 residues) expressed in bacterial system assessed as residual activity at 10 uM by kinome scan method relative to control", "summary_of_the_method": "as §2"}, "[22]": {"biological_target": "Mitogen-activated protein kinase 4 (Homo sapiens) (UniProt P31152)", "sequence (P31152 whole entry, the tested form may be a part)": "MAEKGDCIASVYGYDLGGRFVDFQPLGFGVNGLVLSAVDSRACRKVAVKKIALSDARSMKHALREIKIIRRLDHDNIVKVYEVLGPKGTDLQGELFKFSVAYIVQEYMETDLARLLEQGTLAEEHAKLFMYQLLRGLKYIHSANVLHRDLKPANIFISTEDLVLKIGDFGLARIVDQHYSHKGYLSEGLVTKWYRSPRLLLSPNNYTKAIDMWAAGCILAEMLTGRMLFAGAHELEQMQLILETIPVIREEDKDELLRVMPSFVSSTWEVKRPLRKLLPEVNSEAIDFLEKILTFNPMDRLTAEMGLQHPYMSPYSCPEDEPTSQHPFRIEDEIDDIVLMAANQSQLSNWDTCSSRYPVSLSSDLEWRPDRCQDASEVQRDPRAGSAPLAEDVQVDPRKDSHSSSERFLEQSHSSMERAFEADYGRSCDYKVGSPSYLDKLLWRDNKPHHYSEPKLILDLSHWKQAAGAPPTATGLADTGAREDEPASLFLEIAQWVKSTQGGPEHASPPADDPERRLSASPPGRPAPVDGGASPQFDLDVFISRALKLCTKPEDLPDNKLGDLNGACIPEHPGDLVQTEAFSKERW", "experiment": "Inhibition of human partial length ERK4 (M1 to L365 residues) expressed in mammalian expression system assessed as residual activity at 10 uM by kinome scan method relative to control", "summary_of_the_method": "as §2"}, "[23]": {"biological_target": "T2, Serine/threonine-protein kinase mTOR", "experiment": "Inhibition of mTOR in human U87MG cells assessed as suppression of phosphorylation of S6 ribosomal at 25 nM after 3 hrs by Western blot analysis", "details": "U87"}}, "note": "The source made the active and inactive calls. The rule behind the calls is not given here.", "data": [{"smiles": "COc1ncc(-c2ccc3nccc(/C(C)=C/C(=O)N4CCN(C)CC4)c3c2)cc1NS(=O)(=O)c1ccc(F)cc1F", "values": [{"measurement": "Activity", "setting": "[1]", "value": 0, "unit": "%"}, {"measurement": "Activity", "setting": "[2]", "value": 0, "unit": "%"}, {"measurement": "Activity", "setting": "[3]", "value": 78, "unit": "%"}, {"measurement": "GI50", "setting": "U-87 MG", "value": 0.14, "unit": "µM"}, {"measurement": "Activity", "setting": "[4]", "value": 0.55, "unit": "%"}, {"measurement": "Activity", "setting": "[5]", "value": 35, "unit": "%"}, {"measurement": "Activity", "setting": "[6]", "value": 45, "unit": "%"}, {"measurement": "Activity", "setting": "[7]", "value": 96, "unit": "%"}, {"measurement": "Activity", "setting": "[8]", "value": 78, "unit": "%"}, {"measurement": "IC50", "setting": "[9]", "value": 0.0013, "unit": "µM"}, {"measurement": "IC50", "setting": "[10]", "value": 0.00067, "unit": "µM"}, {"measurement": "Activity", "setting": "[11]", "value": 49, "unit": "%"}, {"measurement": "Activity", "setting": "[12]", "value": 1.9, "unit": "%"}, {"measurement": "Activity", "setting": "[13]", "value": 0, "unit": "%"}, {"measurement": "GI50", "setting": "PC-3", "value": 0.36, "unit": "µM"}, {"measurement": "Activity", "setting": "[14]", "value": 73, "unit": "%"}, {"measurement": "Activity", "setting": "[15]", "value": 0.1, "unit": "%"}, {"measurement": "Activity", "setting": "[16]", "value": 100, "unit": "%"}, {"measurement": "Activity", "setting": "[17]", "value": 9.4, "unit": "%"}, {"measurement": "AUC(0-t)", "setting": "[18]", "value": 1340, "unit": "ng·h/mL"}, {"measurement": "Activity", "setting": "[19]", "value": 69, "unit": "%"}, {"measurement": "Activity", "setting": "[20]", "value": 84, "unit": "%"}, {"measurement": "Activity", "setting": "[21]", "value": 91, "unit": "%"}, {"measurement": "Activity", "setting": "[22]", "value": 100, "unit": "%"}, {"measurement": "inhibition", "setting": "[23]", "value": "Active"}]}]}
